Source: PMC8427789 (ACS Omega, 2021)

Assays:
[1] = target: yeast α-glucosidase (yeast AG) (Saccharomyces cerevisiae, UniProt P53051); experiment: biochemical
[2] = target: T1, recombinant human protein tyrosine phosphatase 1B (PTP-1B) (Homo sapiens, UniProt P18031); experiment: PTP-1B activity assay; format: biochemical
T1 sequence (P18031 1-435): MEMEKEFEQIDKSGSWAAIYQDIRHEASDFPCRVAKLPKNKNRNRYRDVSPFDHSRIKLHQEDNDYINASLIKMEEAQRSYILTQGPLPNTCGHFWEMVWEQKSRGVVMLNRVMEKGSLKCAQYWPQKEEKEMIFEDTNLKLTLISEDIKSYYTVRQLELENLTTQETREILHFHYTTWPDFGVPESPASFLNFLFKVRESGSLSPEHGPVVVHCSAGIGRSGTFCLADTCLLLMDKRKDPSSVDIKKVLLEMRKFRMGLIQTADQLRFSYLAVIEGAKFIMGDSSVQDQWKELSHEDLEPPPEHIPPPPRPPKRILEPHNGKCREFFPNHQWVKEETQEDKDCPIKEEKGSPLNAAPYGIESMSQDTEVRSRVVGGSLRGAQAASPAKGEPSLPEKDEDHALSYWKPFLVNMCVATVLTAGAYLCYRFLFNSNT

PTP-1B = target: T2, PTP-1B (Homo sapiens, UniProt P18031); experiment: PTP-1B kinetic studies; format: biochemical
T2 sequence (P18031 1-435): T1 sequence (P18031 1-435)
How it was run: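 Recombinant human PTP-1B in 100 mM tris buffer, pH 6.8. Test compound at 0.03, 0.07 and 0.1 mM, dissolved in DMSO or buffer, preincubated 5 min with enzyme (solution at 1.56 mg/mL). Then p-NPP added at 0.6–3 mM for 20 min at room temperature, absorbance read at 415 nm. Lineweaver–Burk double-reciprocal plots made; Vmax, Km and Ki from nonlinear regression fit.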

Sequence of yeast α-glucosidase (yeast AG) (P53051 2-589): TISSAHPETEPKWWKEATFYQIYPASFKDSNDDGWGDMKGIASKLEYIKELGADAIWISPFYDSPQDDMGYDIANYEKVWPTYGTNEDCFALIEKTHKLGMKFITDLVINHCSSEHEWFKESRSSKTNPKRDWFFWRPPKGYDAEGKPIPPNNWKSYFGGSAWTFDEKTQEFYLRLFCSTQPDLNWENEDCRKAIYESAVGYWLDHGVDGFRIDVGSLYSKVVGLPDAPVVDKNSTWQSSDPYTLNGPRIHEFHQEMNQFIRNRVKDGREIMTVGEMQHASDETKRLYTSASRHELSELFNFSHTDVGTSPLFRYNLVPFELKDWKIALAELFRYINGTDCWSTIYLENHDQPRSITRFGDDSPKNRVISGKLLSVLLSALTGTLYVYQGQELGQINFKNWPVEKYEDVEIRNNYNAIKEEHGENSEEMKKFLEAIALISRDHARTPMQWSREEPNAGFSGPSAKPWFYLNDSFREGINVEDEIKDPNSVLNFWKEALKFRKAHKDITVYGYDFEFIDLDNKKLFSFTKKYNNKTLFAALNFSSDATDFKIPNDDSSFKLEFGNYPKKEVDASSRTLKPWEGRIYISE

| SMILES | IC50 [1] | IC50 [2] | Ki (PTP-1B) | type of inhibition of PTP-1B (PTP-1B; Lineweaver–Burk plot) | Vmax (PTP-1B; PTP-1B, p-NPP) |
| --- | --- | --- | --- | --- | --- |
| C[C@H]1O[C@H](O[C@H]2[C@H](O)[C@@H](O)[C@@H](O[C@H]3[C@H](O)[C@@H](O)C(O)O[C@@H]3CO)O[C@@H]2CO)[C@H](O)[C@@H](O)[C@@H]1N[C@H]1C=C(CO)[C@@H](O)[C@H](O)[C@H]1O (some centres unmarked) [acarbose] | 403 ± 10 µM | – | – | – | – |
| COC(=O)c1c(O)ccc2oc3cc(CO)cc(O)c3c(=O)c12 [Compound 3, sydowinin B] | – | 81 ± 4 µM | 27.5 µM | noncompetitive | 1.308 mM/min |
